# Source: ChEMBL document CHEMBL3232837, “Synthesis and evaluation of new Hsp90 inhibitors based on a 1,4,5-trisubstituted 1,2,3-triazole scaffold” (J Med Chem, 2014)
# The source made the active and inactive calls. The calls are words filed in the database; no cut-off is given here.
# Experiments:
# NCI-H460 [1] = assay: Cell cycle arrest in human NCI-H460 cells assessed as accumulation at G2/M phase at 2 times IC50 after 24 to 72 hrs by propidium iodide staining-based FACS flow cytometric analysis; assay type: functional
# Mus musculus [2] = assay: (§1) In vivo inhibition of HSP90 in human GTL16 cells overexpressing c-Met xenografted in CD-1 nude mouse assessed as downregulation of AKT protein expression at 5 mg/kg, ip administered as q2d/week for 2 weeks starting 3 days after tumor injection measured at 6 hrs post last dose by Western blot analysis; assay type: functional, organism-based; set-up: dose 5 mg/kg
# Outline: (§2)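 Nude-mouse s.c. xenografts given i.p. compound from day 3. Tumors excised 2 h (A431) or 6 h (GTL-16) after last dose and homogenized in tissue protein extraction reagent with 10 µg/ml protease inhibitor cocktail. Whole lysates analysed by Western blot with actin as loading control; two tumor samples per group shown.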
# Mus musculus [3] = assay: In vivo inhibition of HSP90 in human A431 cells overexpressing EGFR xenografted in CD-1 nude mouse assessed as downregulation of EGFR protein expression at 5 mg/kg, ip administered as q2d/week for 2 weeks starting 3 days after tumor injection measured at 2 hrs post last dose by Western blot analysis; assay type: functional, organism-based; set-up: dose 5 mg/kg; conditions: A-431; outline: as §2
# [4] = target: Heat shock protein HSP 90-beta (Homo sapiens) (UniProt P08238); assay: Inhibition of HSP90 in human A431 cells overexpressing EGFR assessed as downregulation of EGFR protein expression after 24 hrs by Western blot analysis; assay type: cell-based; conditions: A-431
# Heat shock protein HSP 90-beta (Homo sapiens), sequence (P08238 whole entry): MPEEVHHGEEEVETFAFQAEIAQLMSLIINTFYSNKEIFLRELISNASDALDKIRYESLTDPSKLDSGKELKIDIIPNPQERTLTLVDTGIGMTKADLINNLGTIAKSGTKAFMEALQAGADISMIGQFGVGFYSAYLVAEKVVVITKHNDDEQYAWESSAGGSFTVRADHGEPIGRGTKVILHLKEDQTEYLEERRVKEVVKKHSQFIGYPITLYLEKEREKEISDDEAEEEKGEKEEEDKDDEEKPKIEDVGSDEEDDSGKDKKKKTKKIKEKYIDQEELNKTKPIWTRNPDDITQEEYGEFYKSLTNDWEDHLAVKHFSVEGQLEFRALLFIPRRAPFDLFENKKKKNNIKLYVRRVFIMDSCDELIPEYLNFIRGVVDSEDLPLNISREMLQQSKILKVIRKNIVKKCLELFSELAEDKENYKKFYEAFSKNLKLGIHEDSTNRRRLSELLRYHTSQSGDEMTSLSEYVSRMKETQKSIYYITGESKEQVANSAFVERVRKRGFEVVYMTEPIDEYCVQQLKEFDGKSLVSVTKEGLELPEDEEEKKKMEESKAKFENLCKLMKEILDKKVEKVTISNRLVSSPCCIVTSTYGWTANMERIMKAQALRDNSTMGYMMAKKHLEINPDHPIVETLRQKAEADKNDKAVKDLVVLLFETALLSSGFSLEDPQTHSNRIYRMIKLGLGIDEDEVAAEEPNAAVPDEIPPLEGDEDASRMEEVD
# Outline: (§3)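 A431 cells treated 24 h after seeding for 24 h over a concentration range; 17-DMAG 0.2 µM as reference. Cells lysed in RIPA buffer with protease and phosphatase inhibitors, protein measured by Bradford. Equal protein run on SDS-PAGE and blotted to nitrocellulose, then probed for EGFR, Cdk4, Akt, Hsp70 and actin. ECL detection; densitometry normalized to β-actin. Run at least twice.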
# NCI-H460 [5] = assay: Induction of apoptosis in human NCI-H460 cells assessed as cell with hypodiploid DNA content at 2 times IC50 after 24 to 72 hrs by propidium iodide staining-based FACS flow cytometric analysis; assay type: functional
# Mus musculus [6] = assay: In vivo inhibition of HSP90 in human A431 cells overexpressing EGFR xenografted in CD-1 nude mouse assessed as downregulation of CDK4 protein expression at 5 mg/kg, ip administered as q2d/week for 2 weeks starting 3 days after tumor injection measured at 2 hrs post last dose by Western blot analysis; assay type: functional, organism-based; set-up: dose 5 mg/kg; conditions: A-431; outline: as §2
# Mus musculus [7] = assay: In vivo inhibition of HSP90 in human GTL16 cells overexpressing c-Met xenografted in CD-1 nude mouse assessed as induction of HSP70 protein expression at 5 mg/kg, ip administered as q2d/week for 2 weeks starting 3 days after tumor injection measured at 6 hrs post last dose by Western blot analysis; assay type: functional, organism-based; set-up: dose 5 mg/kg; outline: as §2
# [8] = target: Heat shock protein HSP 90-beta (Homo sapiens) (UniProt P08238); assay: Inhibition of HSP90 in human A431 cells overexpressing EGFR assessed as downregulation of AKT protein expression after 24 hrs by Western blot analysis; assay type: cell-based; conditions: A-431; outline: as §3
# [9] = target: Heat shock protein HSP 90-beta (Homo sapiens) (UniProt P08238); assay: Inhibition of HSP90 in human A431 cells overexpressing EGFR assessed as downregulation of CDK4 protein expression after 24 hrs by Western blot analysis; assay type: cell-based; conditions: A-431; outline: as §3
# NCI-H460 [10] = assay: Cytotoxicity against human NCI-H460 cells assessed as growth inhibition after 72 hrs by SRB assay; assay type: functional, cell-based; conditions: NCI-H460, 72 h
# Outline: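 NCI-H460 cells grown in RPMI-1640 with 10% heat-inactivated FBS, seeded at about 10% confluence and allowed 24 h recovery. Exposed to graded drug concentrations or solvent for 72 h. Surviving fraction measured by sulforhodamine B. IC50 is the concentration giving a 50% drop in cell number vs vehicle, from dose-response curve fitting; mean of n=4 with SD.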
# Mus musculus [11] = assay: Toxicity in CD-1 nude mouse xenografted with human GTL16 cells overexpressing c-Met assessed as mortality at 5 mg/kg, ip administered as q2d/week for 2 weeks starting 3 days after tumor injection measured on day 5 post last dose relative to vehicle-treated control; assay type: organism-based; set-up: dose 5 mg/kg, route intraperitoneal; conditions: in vivo
# Outline: (§4)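 S.c. right-flank xenografts, 5 × 10^6 cells, in female athymic nude mice 5-6 weeks old. Intraperitoneal dosing in 10 mL/kg from day 3 post-implant. Lethal toxicity counted as deaths in treated mice occurring before the first control mouse died, reported as dead/treated (8 per group). Body weight loss was also tracked from the first treatment day.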
# [12] = Metabolic stability in human plasma assessed as compound remaining at 5 uM measured at 120 mins by LC/MS analysis; assay type: ADME, cell-free
# Outline: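 Compound added to human plasma at 5 µM final and incubated at 37 °C for up to 120 min. Samples quenched in two volumes of chilled acetonitrile and centrifuged at 4 °C. Remaining compound quantified by LC/MS.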
# Mus musculus [13] = assay: Toxicity in CD-1 nude mouse xenografted with human A431 cells overexpressing EGFR assessed as body weight loss at 5 mg/kg, ip administered as q2d/week for 2 weeks starting 3 days after tumor injection measured on day 5 post last dose relative to vehicle-treated control; assay type: organism-based, A-431; set-up: dose 5 mg/kg, route intraperitoneal; conditions: in vivo
# Outline: (§5)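 Female athymic nude mice carrying s.c. xenografts, dosed i.p. (mg/10 mL/kg per administration) starting 3 days after tumor injection. BWL% = 100 − (mean BW day x/mean BW day 1 × 100), day 1 being the first treatment day. Maximum BWL% recorded. Lethal toxicity counted as deaths before the first control death.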
# Mus musculus [14] = assay: In vivo inhibition of HSP90 in human A431 cells overexpressing EGFR xenografted in CD-1 nude mouse assessed as induction of HSP70 protein expression at 5 mg/kg, ip administered as q2d/week for 2 weeks starting 3 days after tumor injection measured at 2 hrs post last dose by Western blot analysis; assay type: functional, organism-based; set-up: dose 5 mg/kg; conditions: A-431; outline: as §2
# Mus musculus [15] = assay: In vivo inhibition of HSP90 in human A431 cells overexpressing EGFR xenografted in CD-1 nude mouse assessed as downregulation of AKT protein expression at 5 mg/kg, ip administered as q2d/week for 2 weeks starting 3 days after tumor injection measured at 2 hrs post last dose by Western blot analysis; assay type: functional, organism-based; set-up: dose 5 mg/kg; conditions: A-431; outline: as §2
# Mus musculus [16] = assay: as §1, with “c-Met” for “AKT”; assay type: functional, organism-based; set-up: dose 5 mg/kg; outline: as §2
# Mus musculus [17] = assay: Toxicity in CD-1 nude mouse xenografted with human A431 cells overexpressing EGFR assessed as mortality at 5 mg/kg, ip administered as q2d/week for 2 weeks starting 3 days after tumor injection measured on day 5 post last dose relative to vehicle-treated control; assay type: organism-based, A-431; set-up: dose 5 mg/kg, route intraperitoneal; conditions: in vivo; outline: as §4
# [18] = target: Heat shock protein HSP 90-alpha (Homo sapiens, UniProt P07900); assay: Displacement of GM-FITC from full-length recombinant human Hsp90-alpha after 4 hrs by fluorescence polarization assay
# A-431 = assay: Antitumor activity against human A431 cells overexpressing EGFR xenografted in CD-1 nude mouse assessed as tumor growth inhibition at 5 mg/kg, ip administered as q2d/week for 2 weeks starting 3 days after tumor injection measured on day 5 post last dose relative to vehicle-treated control; assay type: functional; conditions: A-431, ip, route intraperitoneal, read-out: TGI
# Outline: (§6)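 Female athymic nude mice, 5-6 weeks old, inoculated s.c. in right flank with 5 × 10^6 exponentially growing tumor cells. Intraperitoneal dosing in 10 mL/kg, starting 3 days post-implant. Tumor volume = d²·D/2 from calipered shortest and longest diameters, measured biweekly. TVI% = 100 − (mean TV treated/mean TV control × 100), scored 5 days after last dose. Mann-Whitney test vs vehicle group; 8 mice per group.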
# Mus musculus [19] = assay: as §1, with “CDK4” for “AKT”; assay type: functional, organism-based; set-up: dose 5 mg/kg; outline: as §2
# Mus musculus [20] = assay: Toxicity in CD-1 nude mouse xenografted with human GTL16 cells overexpressing c-Met assessed as body weight loss at 5 mg/kg, ip administered as q2d/week for 2 weeks starting 3 days after tumor injection measured on day 5 post last dose relative to vehicle-treated control; assay type: organism-based; set-up: dose 5 mg/kg, route intraperitoneal; conditions: in vivo; outline: as §5
# [21] = target: Heat shock protein HSP 90-beta (Homo sapiens) (UniProt P08238); assay: Inhibition of HSP90 in human A431 cells overexpressing EGFR assessed as induction of HSP70 protein expression after 24 hrs by Western blot analysis; assay type: cell-based; conditions: A-431; outline: as §3
# [22] = Antitumor activity against human GTL16 cells overexpressing c-Met xenografted in CD-1 nude mouse assessed as tumor growth inhibition at 5 mg/kg, ip administered as q2d/week for 2 weeks starting 3 days after tumor injection measured on day 5 post last dose relative to vehicle-treated control; assay type: functional; conditions: GTL 16, ip, route intraperitoneal, read-out: TGI; outline: as §6
smiles,measurement,setting,value
CCNC(=O)c1nnn(-c2cc(C(C)C)c(O)cc2O)c1-c1ccc(CN2CCOCC2)cc1,Activity,NCI-H460 [1],Active
same,inhibition,Mus musculus [2],Active
same,inhibition,Mus musculus [3],Active
same,inhibition,[4],Dose-dependent effect
same,Activity,NCI-H460 [5],Active
same,inhibition,Mus musculus [6],Active
same,inhibition,Mus musculus [7],Active
same,inhibition,[8],Dose-dependent effect
same,inhibition,[9],Dose-dependent effect
same,IC50,NCI-H460 [10],4 nM
same,Activity,Mus musculus [11],Non-toxic
same,"remaining at 2 h, 5 µM",[12],65%
same,Imax,Mus musculus [13],1%
same,inhibition,Mus musculus [14],Active
same,inhibition,Mus musculus [15],Active
same,inhibition,Mus musculus [16],Active
same,Activity,Mus musculus [17],Non-toxic
same,IC50,[18],< 5 nM
same,inhibition in vivo at 5 mg/kg,A-431,49%
same,inhibition,Mus musculus [19],Active
same,Imax,Mus musculus [20],17%
same,inhibition,[21],Dose-dependent effect
same,inhibition in vivo at 5 mg/kg,[22],42%
